Measurements taken from ChEMBL document CHEMBL4477254, “Synthesis and biological evaluation of some novel triazole hybrids of curcumin mimics and their selective anticancer activity against breast and prostate cancer cell lines” (Bioorg Med Chem Lett, 2016).
One block for each compound: values may come before it. Calls of active or inactive are those of the source. The calls are words filed in the database; no cut-off is given here.

Legend:
MCF7 [1] = assay: Induction of apoptosis in human MCF7 cells assessed as necrotic cells at 9 uM after 24 hrs by annexin V-FITC/propidium iodide staining based flow cytometry (reference value: 4.76%); format: functional
Summary of the method: (§1)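 Apoptosis by Annexin V-FITC/PI dual staining: MCF-7 cells treated 24 h at 3, 6 and 9 µM, then harvested, stained and acquired by flow cytometry; early apoptotic = AnnexinV+/PI−, live = AnnexinV−/PI−, necrotic = AnnexinV−/PI+.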

[2] = target: Serine/threonine-protein kinase AKT (Homo sapiens) (UniProt P31751+Q9Y243+P31749); assay: Inhibition of Akt phosphorylation at […] in human MCF7 cells at 9 uM after 24 hrs by Western blot analysis; format: cell-based
Sequence of Serine/threonine-protein kinase AKT (Homo sapiens) (P31749 whole entry, looked up): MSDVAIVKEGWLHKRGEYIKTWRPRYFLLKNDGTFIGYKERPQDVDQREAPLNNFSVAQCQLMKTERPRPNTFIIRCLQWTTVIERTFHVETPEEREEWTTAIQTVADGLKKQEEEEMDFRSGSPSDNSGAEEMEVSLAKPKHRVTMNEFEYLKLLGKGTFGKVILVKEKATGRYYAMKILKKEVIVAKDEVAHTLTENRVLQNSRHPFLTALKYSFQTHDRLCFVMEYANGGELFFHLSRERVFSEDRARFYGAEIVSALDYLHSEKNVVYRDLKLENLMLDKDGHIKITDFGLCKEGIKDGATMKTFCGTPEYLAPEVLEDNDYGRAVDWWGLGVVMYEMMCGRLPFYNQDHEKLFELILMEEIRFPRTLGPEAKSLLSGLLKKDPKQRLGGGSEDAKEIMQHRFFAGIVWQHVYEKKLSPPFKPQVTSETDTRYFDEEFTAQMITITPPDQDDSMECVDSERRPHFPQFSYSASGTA
Sequence of Serine/threonine-protein kinase AKT (Homo sapiens) (P31751 whole entry, looked up): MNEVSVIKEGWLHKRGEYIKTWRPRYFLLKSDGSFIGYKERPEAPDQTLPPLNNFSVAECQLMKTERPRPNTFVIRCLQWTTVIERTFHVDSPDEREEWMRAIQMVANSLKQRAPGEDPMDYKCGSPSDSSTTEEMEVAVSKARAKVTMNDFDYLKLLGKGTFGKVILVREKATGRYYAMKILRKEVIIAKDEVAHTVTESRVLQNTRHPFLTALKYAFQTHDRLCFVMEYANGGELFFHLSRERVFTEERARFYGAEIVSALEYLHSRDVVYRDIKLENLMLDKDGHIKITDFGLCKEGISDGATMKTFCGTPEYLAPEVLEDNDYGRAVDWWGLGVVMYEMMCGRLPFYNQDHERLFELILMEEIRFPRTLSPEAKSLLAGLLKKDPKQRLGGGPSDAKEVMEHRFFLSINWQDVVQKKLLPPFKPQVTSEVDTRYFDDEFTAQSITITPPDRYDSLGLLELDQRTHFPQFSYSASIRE
Sequence of Serine/threonine-protein kinase AKT (Homo sapiens) (Q9Y243 whole entry, looked up): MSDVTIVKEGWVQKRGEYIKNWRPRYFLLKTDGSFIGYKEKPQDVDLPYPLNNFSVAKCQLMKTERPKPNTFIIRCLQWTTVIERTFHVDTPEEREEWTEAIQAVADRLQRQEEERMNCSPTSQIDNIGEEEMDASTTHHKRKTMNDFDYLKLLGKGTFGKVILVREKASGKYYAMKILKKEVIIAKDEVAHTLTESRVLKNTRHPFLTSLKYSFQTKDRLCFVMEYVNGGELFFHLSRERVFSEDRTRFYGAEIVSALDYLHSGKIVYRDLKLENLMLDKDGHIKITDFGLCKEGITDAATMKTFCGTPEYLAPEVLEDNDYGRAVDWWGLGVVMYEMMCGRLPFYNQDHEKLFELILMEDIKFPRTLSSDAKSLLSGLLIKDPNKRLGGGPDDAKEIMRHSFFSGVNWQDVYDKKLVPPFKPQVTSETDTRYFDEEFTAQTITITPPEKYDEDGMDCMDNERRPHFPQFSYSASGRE
Summary of the method: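 Protein expression was analysed by Western blotting of cells harvested after 24 h compound treatment.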

MCF7 [3] = assay: Induction of apoptosis in human MCF7 cells assessed as viable cells at 9 uM after 24 hrs by annexin V-FITC/propidium iodide staining based flow cytometry (reference value: 82.63%); format: functional; conditions: MCF7, 24 h, read-out: Activity
Summary of the method: (§2)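 MCF-7 cells exposed to 3, 6 or 9 μM and PC-3 cells to 4.8 or 8.8 μM for 24 h, then harvested and dual-stained with Annexin V-FITC/PI and read by flow cytometry. Gates: live AnnexinV⁻/PI⁻, early apoptotic AnnexinV⁺/PI⁻, necrotic AnnexinV⁻/PI⁺.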

MCF7 [4] = assay: Induction of apoptosis in human MCF7 cells assessed as increase in early apoptotic cells after 24 hrs by annexin V-FITC/propidium iodide staining based flow cytometry; format: functional, cell-based; summary of the method: as §1
MCF7 [5] = assay: Induction of apoptosis in human MCF7 cells assessed as late apoptotic cells at 9 uM after 24 hrs by annexin V-FITC/propidium iodide staining based flow cytometry (reference value: 5.25%); format: functional; summary of the method: as §1
[6] = Drug metabolism in liver microsomes (unknown origin) assessed as compound remaining at 5 ug/ml after 5 mins in presence of NADPH by UPLC analysis; format: ADME, Microsome; conditions: read-out: Drug metabolism
Summary of the method: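 Microsomal metabolic stability; percentage of compound remaining intact measured after 5 min incubation in presence of microsomes.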

MCF7 [7] = assay: Increase in Bax expression in human MCF7 cells at 3 to 9 uM after 24 hrs by Western blot analysis; format: functional, cell-based
Summary of the method: (§3)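 MCF-7 or PC-3 cells treated with compound for 24 h, harvested; PCNA, Bax and Bcl-2 protein expression checked by Western blotting.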

MCF7 [8] = assay: Induction of apoptosis in human MCF7 cells assessed as viable cells at 3 uM after 24 hrs by annexin V-FITC/propidium iodide staining based flow cytometry (reference value: 82.63%); format: functional; conditions: MCF7, 24 h, read-out: Activity; summary of the method: as §1
MCF7 [9] = assay: Induction of apoptosis in human MCF7 cells assessed as late apoptotic cells at 6 uM after 24 hrs by annexin V-FITC/propidium iodide staining based flow cytometry (reference value: 5.25%); format: functional; summary of the method: as §1
MCF7 [10] = assay: Cell cycle arrest in human MCF7 cells assessed as accumulation at G0/G1 phase at 9 uM after 24 hrs by propidium iodide staining based flow cytometry (reference value: 45.67%); format: functional
Summary of the method: (§4)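 Cells treated 24 h with test compound, MCF-7 at various concentrations and PC-3 at various concentrations; cells harvested, stained with propidium iodide and acquired by flow cytometry for cell cycle phase distribution.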

MCF7 [11] = assay: Induction of mitochondrial membrane depolarization in human MCF7 cells at 6 uM after 24 hrs by JC-1 staining based flow cytometry (reference value: 11%); format: functional
MCF7 [12] = assay: Cell cycle arrest in human MCF7 cells assessed as accumulation at S phase at 3 uM after 24 hrs by propidium iodide staining based flow cytometry (reference value: 34.03%); format: functional; summary of the method: as §4
MCF7 [13] = assay: Cell cycle arrest in human MCF7 cells assessed as accumulation at G2/M phase at 6 uM after 24 hrs by propidium iodide staining based flow cytometry (reference value: 20.30%); format: functional; summary of the method: as §4
[14] = Intrinsic hepatic clearance in liver microsomes (unknown origin) assessed per mg of protein at 5 ug/ml in presence of NADPH by UPLC analysis; format: ADME, Microsome; conditions: read-out: CLH (converted)
[15] = Half life in liver microsomes (unknown origin) at 5 ug/ml in presence of NADPH by UPLC analysis; format: ADME, Microsome
MCF7 [16] = assay: Induction of apoptosis in human MCF7 cells assessed as necrotic cells at 6 uM after 24 hrs by annexin V-FITC/propidium iodide staining based flow cytometry (reference value: 4.76%); format: functional; summary of the method: as §1
MCF7 [17] = assay: Induction of apoptosis in human MCF7 cells assessed as viable cells at 6 uM after 24 hrs by annexin V-FITC/propidium iodide staining based flow cytometry (reference value: 82.63%); format: functional; conditions: MCF7, 24 h, read-out: Activity; summary of the method: as §2
MCF7 [18] = assay: Cell cycle arrest in human MCF7 cells assessed as decrease in cells at G0/G1 phase after 24 hrs by propidium iodide staining based flow cytometry; format: functional; summary of the method: as §4
MCF7 [19] = assay: Cell cycle arrest in human MCF7 cells assessed as increase in cells at S phase after 24 hrs by propidium iodide staining based flow cytometry; format: functional; summary of the method: as §4
[20] = Elimination rate constant in liver microsomes (unknown origin) at 5 ug/ml measured up to 60 mins by UPLC analysis; format: ADME, Microsome
[21] = Elimination rate constant in liver microsomes (unknown origin) at 8 ug/ml measured up to 60 mins by UPLC analysis; format: ADME, Microsome
PC-3 [22] = assay: Decrease in PCNA levels in human PC3 cells at 4.8 to 8.8 uM after 24 hrs by Western blot analysis; format: functional, cell-based; summary of the method: as §3
[23] = Half life in liver microsomes (unknown origin) at 8 ug/ml in presence of NADPH by UPLC analysis; format: ADME, Microsome
PC-3 [24] = assay: Inhibition of colony formation in human PC3 cells incubated for 24 hrs measured till day 7 by crystal violet staining based assay; format: functional, cell-based
Summary of the method: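 Cells were treated with a range of concentrations for 24 h. The medium was then replaced with complete medium and cells were grown for 7 days. Colonies were stained with 0.1% crystal violet.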

PC-3 [25] = assay: Induction of apoptosis in human PC3 cells assessed as increase in early apoptotic cells after 24 hrs by annexin V-FITC/propidium iodide staining based flow cytometry; format: functional, cell-based; summary of the method: as §2
PC-3 [26] = assay: Cell cycle arrest in human PC3 cells assessed as accumulation at S phase at 4.8 uM after 24 hrs by propidium iodide staining based flow cytometry (reference value: 25.01%); format: functional; summary of the method: as §4
PC-3 [27] = assay: Cell cycle arrest in human PC3 cells assessed as accumulation at G0/G1 phase at 8.8 uM after 24 hrs by propidium iodide staining based flow cytometry (reference value: 72.73%); format: functional; summary of the method: as §4
PC-3 [28] = assay: Decrease in Bcl-2 expression in human PC3 cells at 4.8 to 8.8 uM after 24 hrs by Western blot analysis; format: functional, cell-based; summary of the method: as §3
PC-3 [29] = assay: Induction of apoptosis in human PC3 cells assessed as late apoptotic cells at 4.8 uM after 24 hrs by annexin V-FITC/propidium iodide staining based flow cytometry (reference value: 0.80%); format: functional; summary of the method: as §2
PC-3 [30] = assay: Induction of apoptosis in human PC3 cells assessed as necrotic cells at 8.8 uM after 24 hrs by annexin V-FITC/propidium iodide staining based flow cytometry (reference value: 2.52%); format: functional; summary of the method: as §2
PC-3 [31] = assay: Cell cycle arrest in human PC3 cells assessed as accumulation at G2/M phase at 8.8 uM after 24 hrs by propidium iodide staining based flow cytometry (reference value: 2.25%); format: functional; summary of the method: as §4
PC-3 [32] = assay: Induction of mitochondrial membrane depolarization in human PC3 cells at 8.8 uM after 24 hrs by JC-1 staining based flow cytometry (reference value: 4.51%); format: functional

inhibition [2]: 100%
remaining at 5 min, 5 ug/ml [6]: 46%
CLint scaled at 5 ug/ml [14]: 317 L/h/kg
half-life at 5 ug/ml [15]: 7.52 min
k el at 1 h, 5 ug/ml [20]: 0.00147 s⁻¹
Structure (SMILES): O=C1/C(=C/c2ccccc2F)CN(Cc2cn(Cc3ccc(F)cc3)nn2)C/C1=C\c1ccccc1F
Activity (MCF7 [1]): 9.22%
viability at 9 µM (MCF7 [3]): 40.3%
Activity (MCF7 [4]): Dose-dependent effect
Activity (MCF7 [5]): 19.59%
Activity (MCF7 [7]): Active
viability at 3 µM (MCF7 [8]): 52.4%
Activity (MCF7 [9]): 15.2%
Activity (MCF7 [10]): 2.22%
Activity (MCF7 [11]): 85.6%
Activity (MCF7 [12]): 36.03%
Activity (MCF7 [13]): 43.6%
Activity (MCF7 [16]): 4.28%
viability at 6 µM (MCF7 [17]): 50%
Activity (MCF7 [18]): Dose-dependent effect
Activity (MCF7 [19]): Dose-dependent effect

k el at 1 h, 8 ug/ml [21]: 0.000733 s⁻¹
half-life at 8 ug/ml [23]: 15.9 min
Structure (SMILES): Cc1ccc(/C=C2\CN(Cc3cn(Cc4ccccc4F)nn3)C/C(=C\c3ccc(C)cc3)C2=O)cc1
Activity (PC-3 [22]): Active
inhibition (PC-3 [24]): Dose-dependent effect
Activity (PC-3 [25]): Dose-dependent effect
Activity (PC-3 [26]): 21.02%
Activity (PC-3 [27]): 67.5%
Activity (PC-3 [28]): Active
Activity (PC-3 [29]): 0.81%
Activity (PC-3 [30]): 0.75%
Activity (PC-3 [31]): 8.9%
Activity (PC-3 [32]): 32.02%
